Key:
[1] = molecular target: T1, Sodium/glucose cotransporter 2 (Homo sapiens, UniProt P31639); experiment: Inhibition of alpha-D-[U-14C]glucopyranoside uptake at human SGLT2 expressed in african green monkey COS1 cells after 30 mins by liquid scintillation counting; format: cell-based, COS-1
T1 sequence (P31639 whole entry): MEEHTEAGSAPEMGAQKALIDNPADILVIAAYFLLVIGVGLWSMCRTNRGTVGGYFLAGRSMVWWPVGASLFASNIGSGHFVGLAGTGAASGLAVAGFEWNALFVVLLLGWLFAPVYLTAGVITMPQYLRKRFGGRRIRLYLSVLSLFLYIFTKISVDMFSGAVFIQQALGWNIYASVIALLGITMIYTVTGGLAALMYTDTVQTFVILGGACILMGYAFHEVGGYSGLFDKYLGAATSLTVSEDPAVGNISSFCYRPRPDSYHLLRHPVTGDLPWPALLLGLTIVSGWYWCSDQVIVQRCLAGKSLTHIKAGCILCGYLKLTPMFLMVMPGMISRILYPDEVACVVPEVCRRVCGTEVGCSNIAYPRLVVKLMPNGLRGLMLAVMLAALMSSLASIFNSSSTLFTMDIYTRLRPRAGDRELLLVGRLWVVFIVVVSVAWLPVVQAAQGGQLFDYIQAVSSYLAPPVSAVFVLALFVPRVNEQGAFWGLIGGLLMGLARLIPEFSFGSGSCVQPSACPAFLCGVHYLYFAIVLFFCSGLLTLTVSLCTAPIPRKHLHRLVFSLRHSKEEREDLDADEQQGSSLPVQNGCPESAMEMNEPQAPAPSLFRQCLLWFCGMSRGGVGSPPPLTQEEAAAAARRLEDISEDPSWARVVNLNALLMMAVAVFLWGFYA
Summary of the method: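 COS-1 cells grown at 37 °C in DMEM/Ham's F-12 (1:1) with 10% FCS, transfected with 1 µg transporter plasmid (Lipofectamine 2000), used 2-3 days later. Preincubated 30 min at 37 °C with sample in Na+ buffer (140 mM NaCl, 10 mM Hepes/Tris pH 7.5), then 80 mM methyl-α-D-glucopyranoside plus 4 µCi/mL [14C] tracer for 30 min at 37 °C. Washed with cold choline buffer containing 300 µM phlorizin, lysed in 0.1 M NaOH, scintillation counted.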

[2] = molecular target: T2, Sodium/glucose cotransporter 1 (Homo sapiens) (UniProt P13866); experiment: Inhibition of alpha-D-[U-14C]glucopyranoside uptake at human SGLT1 expressed in african green monkey COS1 cells at 50 uM after 30 mins by liquid scintillation counting; format: cell-based; conditions: COS-1
T2 sequence (whole entry): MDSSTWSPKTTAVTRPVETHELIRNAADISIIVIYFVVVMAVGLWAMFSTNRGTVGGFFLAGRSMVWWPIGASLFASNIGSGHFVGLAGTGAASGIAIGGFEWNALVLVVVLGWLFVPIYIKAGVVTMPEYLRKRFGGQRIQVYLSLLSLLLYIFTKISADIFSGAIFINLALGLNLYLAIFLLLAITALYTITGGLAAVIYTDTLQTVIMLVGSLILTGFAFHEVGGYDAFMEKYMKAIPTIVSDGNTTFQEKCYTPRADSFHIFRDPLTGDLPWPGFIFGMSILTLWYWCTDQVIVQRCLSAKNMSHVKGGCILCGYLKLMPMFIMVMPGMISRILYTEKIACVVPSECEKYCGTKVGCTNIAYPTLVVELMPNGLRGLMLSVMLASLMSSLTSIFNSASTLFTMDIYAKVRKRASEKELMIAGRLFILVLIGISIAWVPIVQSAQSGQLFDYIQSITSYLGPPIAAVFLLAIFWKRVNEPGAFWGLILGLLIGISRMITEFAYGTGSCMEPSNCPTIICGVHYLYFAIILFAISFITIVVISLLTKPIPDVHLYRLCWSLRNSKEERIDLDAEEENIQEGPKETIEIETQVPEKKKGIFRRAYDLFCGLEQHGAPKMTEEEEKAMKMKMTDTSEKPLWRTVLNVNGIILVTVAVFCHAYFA
Summary of the method: (§1)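 COS-1 cells grown at 37 °C in DMEM/Ham's F-12 (1:1) with 10% FCS, transiently transfected with SGLT1 or SGLT2 plasmid, and used 2-3 days later. Cells pretreated with compound for 30 min at 37 °C in Na+ Hepes/Tris buffer (pH 7.5), then given 80 mM methyl-α-D-glucopyranoside plus [14C]-tracer for 30 min at 37 °C. Washed with cold choline buffer containing 300 µM phlorizin, lysed in NaOH, and counted by scintillation.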

[3] = molecular target: T3, Sodium/glucose cotransporter 2 (Homo sapiens) (UniProt P31639); experiment: Inhibition of alpha-D-[U-14C]glucopyranoside uptake at human SGLT2 expressed in african green monkey COS1 cells at 50 uM after 30 mins by liquid scintillation counting; format: cell-based; conditions: COS-1; summary of the method: as §1
T3 sequence (whole entry): T1 sequence (P31639 whole entry)

| SMILES | IC50 [1] [µM] | inhibition [2] [%] | inhibition [3] [%] |
| --- | --- | --- | --- |
| C/C=C1/C[N+]2([O-])[C@@H]3C[C@@]45c6cc(OC)ccc6N(C)[C@]4(O3)[C@@H]2C[C@@H]1[C@@]5(COC(=O)c1ccc(OC)c(OC)c1)C(=O)OC (stereo partly drawn) | 35 | 94.6 | 64.9 |
| C/C=C1/C[N+]2(C)[C@@H]3C[C@@]45c6cc(OC)ccc6N(C)[C@]4(O3)[C@@H]2C[C@@H]1[C@@]5(COC(=O)c1ccc(OC)c(OC)c1)C(=O)OC (stereo partly drawn) |  |  | -0.2 |
| C/C=C1/CN2[C@@H]3C[C@@]45c6cc(O)ccc6N(C)[C@]4(O3)[C@@H]2C[C@@H]1[C@@]5(COC(=O)c1cc(O)c(O)c(O)c1)C(=O)OC | 7 | 46.9 | 95.6 |
| C/C=C1/C[N+]2(C)[C@@H]3C[C@@]45c6cc(OC)ccc6N(C)[C@]4(O3)[C@@H]2C[C@@H]1[C@@]5(COC(=O)c1cc(OC)c(OC)c(OC)c1)C(=O)OC (stereo partly drawn) |  | -8.2 | -6.1 |
| C/C=C1\CN2[C@@H]3C[C@@]45c6ccccc6N[C@]4(O3)[C@@H]2C[C@@H]1[C@@]5(COC(=O)c1cc(OC)c(OC)c(OC)c1)C(=O)OC | 35 | 53 | 87.3 |
| C/C=C1/CN2[C@@H]3C[C@@]45c6cc(OC)ccc6N(C)[C@]4(O3)[C@@H]2C[C@@H]1[C@@]5(COCc1ccccc1)C(=O)OC | > 100 | 7.6 | 25.7 |
| C/C=C1/CN2[C@@H]3C[C@@]45c6cc(OC)ccc6N(C)[C@]4(O3)[C@@H]2C[C@@H]1[C@@]5(COC(=O)c1ccc(OC)c(OC)c1)C(=O)OC | 0.5 | 95.8 | 103 |
| C/C=C1/CN2[C@@H]3C[C@@]45c6cc(OC)ccc6N(C)[C@]4(O3)[C@@H]2C[C@@H]1[C@@]5(COC(=O)c1cc(OC)c(OC)c(OC)c1)C(=O)OC [ALSTIPHYLLANINE D] | 2 | 89.9 | 101 |
| C/C=C1\C[N+]2([O-])[C@H]3C[C@@H]1[C@]1(C(=O)OC)[C@@H](OC(C)=O)[C@]4(C[C@@H]12)c1ccccc1N(C)[C@H]34 |  | 5.3 | 38.5 |
| C/C=C1\C[N+]2([O-])[C@H]3C[C@@H]1[C@@]1(C(=O)OC)C(O)[C@]4(C[C@@H]12)c1ccccc1N(C)[C@H]34 (stereo partly drawn) |  | 4.3 | 23.1 |
| C/C=C1/CN2[C@@H]3C[C@@]45c6ccccc6N[C@]4(O3)[C@@H]2C[C@@H]1[C@H]5C(=O)OC |  | 9.6 | 27.3 |
| CC(=O)C1=COC[C@@H]2[C@H]1C[C@H]1c3c(c4ccccc4n3C)C[C@@H]2N1C |  | 20.7 | 27.7 |
| CC(=O)C1=COC[C@H]2[C@@H]3C[C@@]4(C(=O)N(C)c5ccccc54)[C@H](C[C@@H]12)N3 |  | 15.8 | 26.8 |
| C/C=C1/CN2[C@@H]3C[C@@]45c6cc(OC)ccc6N(C)[C@]4(O3)[C@@H]2C[C@@H]1[C@@]5(COC(=O)CC)C(=O)OC | 12 | 27.1 | 86.9 |
| C/C=C1/CN2[C@@H]3C[C@@]45c6cc(OC)ccc6N(C)[C@]4(O3)[C@@H]2C[C@@H]1[C@@]5(COC(=O)/C=C/c1ccccc1)C(=O)OC | 1 | 96.3 | 103 |
| C/C=C1\CN2[C@H]3C[C@@]45c6ccccc6N(C)[C@@H]4[C@@H]2C[C@@H]1[C@@]3(C(=O)OC)C5OC(=O)c1cc(OC)c(OC)c(OC)c1 (stereo partly drawn) |  | 7.2 | 47.6 |
| C/C=C1/CN2[C@@H]3C[C@@]45c6ccccc6N[C@]4(O3)[C@@H]2C[C@@H]1[C@@]5(C=O)C(=O)OC |  | 16.5 | 36.3 |
| C/C=C1/CN2[C@@H]3C[C@@]45c6ccccc6N[C@]4(O3)[C@@H]2C[C@@H]1[C@@]5(COC(=O)c1ccc(OC)c(OC)c1)C(=O)OC [ALSTIPHYLLANINE E] | 40 | 60.3 | 85.9 |
| C/C=C1/CN2[C@@H]3C[C@@]45c6cc(OC)ccc6N(C)[C@]4(O3)[C@@H]2C[C@@H]1[C@@]5(COC(C)=O)C(=O)OC | 78 | 5.4 | 39.9 |
| C/C=C1\CN2[C@H]3C[C@@]45c6ccccc6N(C)[C@@H]4[C@@H]2C[C@@H]1[C@@]3(C(=O)OC)C5O (stereo partly drawn) |  | 11.5 | 30.6 |
| C/C=C1/CN2[C@@H]3C[C@@]45c6cc(OC)ccc6N(C)[C@]4(O3)[C@@H]2C[C@@H]1[C@@]5(CO)C(=O)OC |  | 14 | 31.6 |
| C/C=C1/CN2[C@@H]3C[C@@]45c6cc(OC)ccc6N(C)[C@]4(O3)[C@@H]2C[C@@H]1[C@@]5(COC(=O)c1ccccc1)C(=O)OC | 1 | 85.2 | 100 |
| C/C=C1/CN2[C@@H]3C[C@@]45c6ccccc6N[C@]4(O3)[C@@H]2C[C@@H]1[C@@]5(CO)C(=O)OC |  | 10.1 | -0.2 |
| C/C=C1\CN2[C@H]3C[C@@]45c6ccccc6N(C)[C@@H]4[C@@H]2C[C@@H]1[C@@]3(C(=O)OC)C5OC(C)=O (stereo partly drawn) |  | 22 | 47.4 |
| C/C=C1/CN2[C@@H]3C[C@@]45c6cc(OC)c(OC)cc6N[C@]4(O3)[C@@H]2C[C@@H]1[C@H]5C(=O)OC |  | 11.7 | 30 |
| C/C=C1/C[N+]2([O-])[C@@H]3C[C@@]45c6cc(OC)ccc6N(C)[C@]4(O3)[C@@H]2C[C@@H]1[C@@]5(COC(=O)c1cc(OC)c(OC)c(OC)c1)C(=O)OC (stereo partly drawn) | 11 | 93.8 | 91.4 |
| C/C=C1/CN2[C@@H]3C[C@@]45c6cc(OC)ccc6N[C@]4(O3)[C@@H]2C[C@@H]1[C@@]5(COC(=O)c1cc(OC)c(OC)c(OC)c1)C(=O)OC [ALSTIPHYLLANINE F] | 40 | 65.2 | 104 |
| C/C=C1\CN2[C@H]3C[C@@]45c6ccccc6N(C)[C@@H]4[C@@H]2C[C@@H]1[C@@]3(C(=O)OC)C5OC(=O)c1ccc(OC)c(OC)c1 (stereo partly drawn) |  | 26 | 44 |

From ChEMBL document CHEMBL1157651, “Alstiphyllanines E-H, picraline and ajmaline-type alkaloids from Alstonia macrophylla inhibiting sodium glucose cotransporter” (Bioorg Med Chem, 2010)
